Experimental data: ChEMBL document CHEMBL1125347, “Synthesis of novel MPTP analogs as potential monoamine oxidase B (MAO-B) inhibitors” (J Med Chem, 1992); call rule not given here

Key:
[1] = target: T1, Amine oxidase [flavin-containing] B (Bos taurus, UniProt P56560); assay: Monoamine oxidase B Inactivation property expressed as inactivation constant (K inact).
T1 sequence (P56560 whole entry): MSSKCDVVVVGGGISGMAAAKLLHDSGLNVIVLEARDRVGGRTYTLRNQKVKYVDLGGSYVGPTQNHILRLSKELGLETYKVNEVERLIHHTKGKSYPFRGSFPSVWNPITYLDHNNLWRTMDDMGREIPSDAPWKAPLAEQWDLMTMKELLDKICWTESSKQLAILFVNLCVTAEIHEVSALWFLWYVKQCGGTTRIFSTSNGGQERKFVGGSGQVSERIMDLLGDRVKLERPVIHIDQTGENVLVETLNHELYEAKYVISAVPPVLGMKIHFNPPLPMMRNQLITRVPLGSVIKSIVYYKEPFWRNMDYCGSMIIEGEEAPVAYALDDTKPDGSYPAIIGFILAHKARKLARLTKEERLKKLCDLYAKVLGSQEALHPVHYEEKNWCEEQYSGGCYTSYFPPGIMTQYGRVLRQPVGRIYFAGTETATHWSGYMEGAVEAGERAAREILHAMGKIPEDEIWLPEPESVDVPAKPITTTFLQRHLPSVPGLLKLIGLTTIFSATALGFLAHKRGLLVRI

[2] = target: T1, Amine oxidase [flavin-containing] B; assay: Inhibitory constant against monoamine Oxidase(MAO-B).
[3] = Kinetic parameter KM (nM) for the MAO-B catalyzed oxidation of the compound.; type: ADME
Outline: (§1)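 Compound at 0.05-2.5 mM in 100 mM phosphate pH 7.4 was equilibrated 2 min at 37 °C, then 0.05 unit of purified beef liver MAO-B was added. Initial rates were followed by the rise in absorbance of the dihydropyridinium product. KM and Vmax came from Lineweaver-Burk plots. One unit converts 1 μmol benzylamine per min.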

[4] = target: T1, Amine oxidase [flavin-containing] B; assay: MAO-B Inactivation property expressed as inactivation constant (K inact).
[5] = Kinetic parameter Vmax (nm/min/unit of MAO-B) for the MAO-B catalyzed oxidation of the compound.; type: ADME; outline: as §1
[6] = target: T1, Amine oxidase [flavin-containing] B; assay: Monoamine oxidase B Inactivation property expressed as inactivation constant (K inact); Not active
[7] = target: T1, Amine oxidase [flavin-containing] B; assay: Inhibitory constant against monoamine Oxidase (MAO-B); Not active
[8] = target: T1, Amine oxidase [flavin-containing] B; assay: MAO-B Inactivation property expressed as inactivation constant (K inact) was determined at a concentration of 50-100 uM
[9] = target: T1, Amine oxidase [flavin-containing] B; assay: Inhibitory constant against monoamine Oxidase(MAO-B) was determined at a concentration of 50-100 uM
[10] = target: T1, Amine oxidase [flavin-containing] B; assay: Monoamine oxidase B Inactivation property expressed as inactivation constant (K inact) was determined at a concentration of 300-1500 uM
[11] = target: T1, Amine oxidase [flavin-containing] B; assay: Inhibitory constant against monoamine Oxidase(MAO-B) was determined at a concentration of 300-1500 uM

Row | Ki [2] [µM] | SMILES | kinact [1] [s⁻¹] | Km [3] [µM] | Vmax [5] | other results
1 | 154 | C#CC1=CCN(C)CC1 |  | 861 | 684 | kinact [4]: 0.000833 s⁻¹
2 | 820 | CN1CC=C(C#Cc2ccccc2)CC1 |  |  |  | kinact [4]: 0.00533 s⁻¹
3 |  | C1=C(c2ccccc2)CCN(C2CCC2)C1 |  |  |  | kinact [6]: Not Active; Ki [7]: Not Active
4 |  | CN1CC=C(c2ccccc2)CC1 |  | 390 | 204 | 
5 |  | C#CCN1CC=C(c2ccccc2)CC1 |  |  |  | kinact [8]: 0.004 s⁻¹; Ki [9]: 172 µM
6 |  | CCCN1CC=C(c2ccccc2)CC1 |  | 2000 | 7 | kinact [10]: 0.001 s⁻¹; Ki [11]: 5000 µM
7 | 330 | C=CC1=CCN(C)CC1 | 0.00133 | 80 | 190 | 

Row | SMILES | Ki [2] [µM] | kinact [1] [s⁻¹] | Km [3] [µM] | Vmax [5] | other results
8 | C=CCN1CC=C(c2ccccc2)CC1 | 268 | 0.000483 |  |  | 
9 | C1=C(c2ccccc2)CCN(C2CCCC2)C1 | 173 | 0.00075 |  |  | 
